Series [1] concerns intracellular amastigotes of T. cruzi (Tulahuen strain). The series is classed as cell-based, Trypanosoma cruzi. As to conditions: for SI (anti-trypanosomal): Selectivity index = LC50 (U-937)/EC50 (T. cruzi); for EC50: Trypanosoma cruzi, TULAHUEN, U-937, 72 h, read-out: Anti-trypanosomal EC50. An outline of the steps:
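T. cruzi Tulahuen (β-galactosidase-transfected) epimastigotes are grown 10 days at 26 °C. U-937 cells (2.5×10^4/100 µL, 0.16 µM PMA) are infected at 5:1 for 24 h at 37 °C, 5% CO2, RPMI/10% FBS, then washed. Six serial compound dilutions run for 72 h. CPRG 100 µM plus 0.1% NP-40 for 4 h, dark, then OD 570 nm, blank-subtracted. Benznidazole is the control. Triplicate, ≥2 experiments. SI = U-937 LC50/EC50.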

The test system of series [2] is intracellular amastigotes of L. panamensis. Nature of the series: Anti-leishmanial activity, GFP flow cytometry in infected U-937 cells. As to conditions: for EC50: Leishmania panamensis, U-937, 72 h, read-out: Anti-leishmanial EC50; for SI (anti-leishmanial): Selectivity index = LC50 (U-937)/EC50 (L. panamensis); for Anti-leishmanial activity class: L. panamensis. The series is classed as cell-based, Leishmania panamensis. An outline of the steps: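 L. panamensis GFP strain MHOM/CO/87/UA140 stationary promastigotes infect PMA-treated U-937 cells (3×10^5 cells/mL) at 15:1, 3 h at 34 °C, 5% CO2, then washed. At 24 h, test compound (50.0, 12.5, 3.1, 0.8 µg/mL) is added for 72 h at 37 °C. Flow cytometry at 488/525 nm over 10,000 events gives MFI, corrected with uninfected cells. Amphotericin B is the control. Triplicate, two experiments. SI = U-937 LC50/EC50.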
A general note: Flow cytometry measures light scatter and fluorescence of single cells or particles in a stream.

For series [3], the system named is P. falciparum (3D7 strain). Briefly: Anti-plasmodial activity, pLDH assay. The series is classed as cell-based, Plasmodium falciparum. The conditions noted are these: for EC50: Plasmodium falciparum, 3D7, 72 h, read-out: Anti-plasmodial EC50; for SI (anti-plasmodial): Selectivity index = LC50 (U-937)/EC50 (P. falciparum). A digest of the protocol: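 Asynchronous P. falciparum 3D7 at 0.5% parasitemia, 1% hematocrit in RPMI-1640/1% Albumax II is exposed to test compound at 100, 25, 3.125 and 0.78 µg/mL. Incubation is 72 h at 37 °C under 90% N2/5% CO2/5% O2. Freeze-thawed lysate goes into Malstat (pH 9.0) plus NBT/PES for 1 h in the dark. pLDH is read at 650 nm, blank-subtracted. Chloroquine is the control. SI = U-937 LC50/EC50.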

The nature of series [4]: In vitro cytotoxic activity, MTT assay. The conditions noted are these: human, U-937 cells, Cytotoxicity LC50, U-937 cells, MTT, ±SD (n = 3). The series is classed as cell-based, human. An outline of the steps: (§1)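 Human U-937 macrophages in RPMI 1640/10% FBS are exposed to test compound from 200 to 0.19 µg/mL. MTT formazan is read as OD at 570 nm, with untreated cells as the viability control. Triplicate. LC50 comes from Probit linear regression of dose-response. Classes: LC50 <100 µM potentially cytotoxic, 100–<200 µM mildly cytotoxic, ≥200 µM noncytotoxic.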
Background: Formazan colour is commonly taken as a measure of viable cells.

The subject of another series is U-937 cells. Nature of the series: In vitro cytotoxic activity, MTT assay. The series is classed as cell-based, human. As to conditions: for Degree of cytotoxicity: class by LC50 scale of b21. A digest of the protocol:
as §1

Take `O=C(/C=C/c1ccc(O)cc1)c1cc2ccccc2oc1=O` [Compound A6, 3-[(2E)-3-(4-hydroxyphenyl)prop-2-enoyl]-2H-chromen-2-one]: in series [1], the “SI (anti-trypanosomal)” value is reported as 0.17 and the half-maximal effective concentration (EC50) (usually the concentration that produces a half-maximal response) worked out at 43.2 ± 6.4 µM. In series [2], the 50% effective concentration (EC50) amounted to 8.2 ± 4 µM and the “SI (anti-leishmanial)” value was 0.91. For the same molecule, in series [3], the EC50 was determined as 16.6 ± 0.9 µM and the “SI (anti-plasmodial)” value was 0.45. For the same molecule, in series [4], the CC50 (as a rule, the concentration giving 50% cytotoxicity) came out at 7.5 ± 0.4 µM.

Regarding `O=C(/C=C/c1ccc(Br)cc1)c1cc2ccccc2oc1=O` [Compound A11, 3-[(2E)-3-(4-bromophenyl)prop-2-enoyl]-2H-chromen-2-one], in series [1], the “SI (anti-trypanosomal)” value was 0.72 and the EC50 turned out to be 44.4 ± 3.5 µM. In series [2], the concentration for a half-maximal effect (EC50) turned out to be 31.4 ± 4.2 µM and the “SI (anti-leishmanial)” value was determined as 1.02. Moreover, in series [3], the EC50 amounted to 20.9 ± 1.2 µM and the “SI (anti-plasmodial)” value was determined as 1.54. Besides, the CC50 in series [4] worked out at 32.1 ± 2.2 µM.

`O=C(/C=C/c1ccc2c(c1)OCO2)c1cc2ccccc2oc1=O` [Compound A13, 3-[(2E)-3-(1,3-benzodioxol-5-yl)prop-2-enoyl]-2H-chromen-2-one]: in series [1], the “SI (anti-trypanosomal)” value came out at 0.30 and the EC50 is 129 ± 11 µM. In series [2], the EC50 was greater than 20 µM and the “SI (anti-leishmanial)” value is less than 1.90. In addition, the EC50 in series [3] was 15.2 ± 1.1 µM. The CC50 in series [4] was found to be 38 ± 3.4 µM.

For the molecule `COc1ccc(/C=C/C(=O)c2cc3ccccc3oc2=O)cc1` [Compound A3, 3-[(2E)-3-(4-methoxyphenyl)prop-2-enoyl]-2H-chromen-2-one], in series [1], the “SI (anti-trypanosomal)” value was 0.03 and the 50% effective concentration (EC50) was determined as 327 ± 62.4 µM. Further, in series [2], the EC50 was greater than 6 µM and the “SI (anti-leishmanial)” value is less than 1.89. For the same molecule, in series [3], the EC50 worked out at 38.7 ± 5.6 µM and the “SI (anti-plasmodial)” value amounted to 0.29. In series [4], this molecule displayed a 50% cytotoxic concentration (CC50) of 11.4 ± 2.3 µM.

Consider `O=C(Cn1ccnc1[N+](=O)[O-])NCc1ccccc1` [Benznidazole, reference compound], for which, in series [1], the “SI (anti-trypanosomal)” value was greater than 13.83 and the EC50 stood at 14.5 ± 0.1 µM. Besides, the CC50 in series [4] is greater than 200 µM.

`O=C(/C=C/c1ccccc1)c1cc2ccccc2oc1=O` [Compound A1, 3-[(2E)-3-phenylprop-2-enoyl]-2H-chromen-2-one]: in series [1], the “SI (anti-trypanosomal)” value stood at 0.15 and the EC50 is 44.1 ± 4.2 µM. Moreover, in series [2], the Anti-leishmanial activity class result is listed as “highly active (Compounds with EC50 ≤ 25 μM were considered highly active)”, the EC50 was found to be 3.7 ± 0.5 µM and the “SI (anti-leishmanial)” value was 1.82. Moreover, in series [3], the EC50 is 25.7 ± 3.5 µM and the “SI (anti-plasmodial)” value came out at 0.26. Also, it took 6.7 ± 0.1 µM to reach half-maximal cytotoxicity in series [4] (CC50).

Consider `O=C(/C=C/c1cccc(Br)c1)c1cc2ccccc2oc1=O` [Compound A10, 3-[(2E)-3-(3-bromophenyl)prop-2-enoyl]-2H-chromen-2-one], for which the “SI (anti-trypanosomal)” value in series [1] was 0.98. Further, the results for the EC50 in series [1], in series [2] and in series [3] were 114 ± 8.5 µM, 32.8 ± 3 µM and 19.6 ± 1.7 µM, respectively. Further, the Degree of cytotoxicity entry with U-937 cells is given as “mildly cytotoxic (100 ≤ LC50 < 200 μM)”. Besides, the Toxicity class result with U-937 cells (class by United Nations 2009 scale) is given as “moderately toxic (from 50 to 200 μM moderately toxic)”. Further, the CC50 in series [4] came out at 112 ± 8.2 µM.

Consider `CCN(CC)CCCC(C)Nc1ccnc2cc(Cl)ccc12` (stereo not shown) [Chloroquine, reference compound], for which, in series [3], the EC50 stood at 3.3 ± 0.4 µM and the “SI (anti-plasmodial)” value was found to be 46.34. The molecule further registered a CC50 in series [4] of 155 ± 5.2 µM.

With `C[C@@H]1[C@H](O)[C@@H](C)/C=C/C=C/C=C/C=C/C=C/C=C/C=C/[C@H](O[C@@H]2O[C@H](C)[C@@H](O)[C@H](N)[C@@H]2O)C[C@@H]2O[C@](O)(C[C@@H](O)C[C@@H](O)[C@H](O)CC[C@@H](O)C[C@@H](O)CC(=O)O[C@H]1C)C[C@H](O)[C@H]2C(=O)O` [Amphotericin B, reference compound], in series [2], the EC50 worked out at 0.3 ± 0.1 µM and the “SI (anti-leishmanial)” value came to 108.67. The CC50 in series [4] was determined as 32.6 ± 4 µM.

For the molecule `O=C(/C=C/c1ccc(Cl)cc1)c1cc2ccccc2oc1=O` [Compound A9, 3-[(2E)-3-(4-chlorophenyl)prop-2-enoyl]-2H-chromen-2-one], the “SI (anti-trypanosomal)” value in series [1] was 0.83. Moreover, the results for the EC50 in series [1], in series [2] and in series [3] were 52.1 ± 3.3 µM, 59.1 ± 12.7 µM and 18.9 ± 1.5 µM, respectively. For the same molecule, in series [2], the “SI (anti-leishmanial)” value is given as 0.73. The molecule also showed a CC50 in series [4] of 43.4 ± 3.9 µM.

Regarding `Cc1cccc(/C=C/C(=O)c2cc3ccccc3oc2=O)c1` [Compound A4, 3-[(2E)-3-(3-methylphenyl)prop-2-enoyl]-2H-chromen-2-one], in series [1], the “SI (anti-trypanosomal)” value came to 0.11 and the EC50 worked out at 50 ± 5.3 µM. In series [2], the Anti-leishmanial activity class entry was “highly active (Compounds with EC50 ≤ 25 μM were considered highly active)”, the 50% effective concentration (EC50) was found to be 10.7 ± 5.7 µM and the “SI (anti-leishmanial)” value was found to be 0.53. Further, in series [3], the EC50 came out at 35.3 ± 1.4 µM and the “SI (anti-plasmodial)” value worked out at 0.16. This molecule returned a 50% cytotoxic concentration (CC50) in series [4] of 5.7 ± 0.1 µM.

With `O=C(/C=C/c1cccc([N+](=O)[O-])c1)c1cc2ccccc2oc1=O` [Compound A7, 3-[(2E)-3-(3-nitrophenyl)prop-2-enoyl]-2H-chromen-2-one], in series [1], the “SI (anti-trypanosomal)” value is recorded as 0.23 and the EC50 was 496 ± 62 µM. Also, in series [2], the concentration for a half-maximal effect (EC50) was 64.7 ± 8.6 µM and the “SI (anti-leishmanial)” value was 1.73. In addition, in series [3], the concentration giving a half-maximal response (EC50) stood at 17.9 ± 1.7 µM. In the series with U-937 cells, the Degree of cytotoxicity entry is “mildly cytotoxic (100 ≤ LC50 < 200 μM)”. Moreover, the CC50 in series [4] amounted to 112 ± 10.6 µM.

With `CCOc1cc(/C=C/C(=O)c2cc3ccccc3oc2=O)ccc1O` [Compound A12, 3-[(2E)-3-(3-ethoxy-4-hydroxyphenyl)prop-2-enoyl]-2H-chromen-2-one], in series [1], the “SI (anti-trypanosomal)” value turned out to be 0.21 and the EC50 was 41.2 ± 1.1 µM. Besides, in series [2], the EC50 stood at 6.6 ± 1.3 µM and the “SI (anti-leishmanial)” value was 1.29. In series [3], the EC50 was 15 ± 0.5 µM and the “SI (anti-plasmodial)” value came to 0.57. The molecule also registered a CC50 in series [4] of 8.5 ± 1.6 µM.

In the case of `O=C(/C=C/c1cccc(O)c1)c1cc2ccccc2oc1=O` [Compound A5, 3-[(2E)-3-(3-hydroxyphenyl)prop-2-enoyl]-2H-chromen-2-one], in series [1], the “SI (anti-trypanosomal)” value was 0.31 and the EC50 came out at 18.7 ± 2.4 µM. In series [2], the EC50 was determined as 2.1 ± 0.2 µM and the “SI (anti-leishmanial)” value amounted to 2.85. Further, in series [3], the EC50 is 26.7 ± 3.6 µM and the “SI (anti-plasmodial)” value amounted to 0.22. Further, in series [4], the CC50 came to 5.9 ± 0.2 µM.

Turning to `COc1cccc(/C=C/C(=O)c2cc3ccccc3oc2=O)c1` [Compound A2, 3-[(2E)-3-(3-methoxyphenyl)prop-2-enoyl]-2H-chromen-2-one], in series [1], the “SI (anti-trypanosomal)” value was 0.20 and the EC50 came to 28.4 ± 5.7 µM. Further, in series [2], the EC50 was 2.5 ± 0.2 µM and the “SI (anti-leishmanial)” value was found to be 2.31. In addition, in series [3], the EC50 is 23.3 ± 1.5 µM and the “SI (anti-plasmodial)” value came to 0.25. Further, in series [4], the midpoint of cytotoxicity, the CC50, lay at 5.8 ± 0.1 µM.

`O=C(/C=C/c1ccc([N+](=O)[O-])cc1)c1cc2ccccc2oc1=O` [Compound A8, 3-[(2E)-3-(4-nitrophenyl)prop-2-enoyl]-2H-chromen-2-one]: in series [1], the “SI (anti-trypanosomal)” value was determined as 1.91 and the EC50 is 314 ± 19.9 µM. Besides, in series [2], the EC50 is 197 ± 76.9 µM and the “SI (anti-leishmanial)” value amounted to 3.05. Moreover, the EC50 in series [3] stood at 18.4 ± 1 µM.

`O=C(/C=C/c1ccccc1)c1ccccc1` [Chalcone, reference compound]: in series [1], the “SI (anti-trypanosomal)” value was 0.28 and the EC50 came out at 99.9 ± 39 µM. Further, in series [2], the EC50 was found to be 15 ± 1.44 µM and the “SI (anti-leishmanial)” value was 1.86. In series [3], the EC50 turned out to be 769 ± 72 µM and the “SI (anti-plasmodial)” value was determined as 0.04. The same molecule came in with a CC50 in series [4] of 27.9 ± 0.5 µM.

On to `O=c1ccc2ccccc2o1` [Coumarin, reference compound], for which, in series [1], the “SI (anti-trypanosomal)” value was less than 1.83 and the concentration for a half-maximal effect (EC50) was greater than 7 µM. For the same molecule, in series [2], the EC50 was 64.4 ± 21.8 µM and the “SI (anti-leishmanial)” value is reported as 0.20. In addition, in series [3], the EC50 is 50.7 ± 5.7 µM and the “SI (anti-plasmodial)” value turned out to be 0.25. Besides, in series [4], the cytotoxic concentration (CC50) stood at 12.9 ± 0.5 µM.

For the origin of these results see paper PMC8851253 (Heliyon, 2022).
